Among the data in ChEMBL document CHEMBL1144326, “Exploring the active site of phenylethanolamine N-methyltransferase with 3-hydroxyethyl- and 3-hydroxypropyl-7-substituted-1,2,3,4-tetrahydroisoquinolines” (Bioorg Med Chem Lett, 2005) are pKi and Ki values, retold here.

The term pKi denotes the negative decadic logarithm of the Ki, by convention in mol/L. Low readings indicate a large Ki, high ones a small Ki. Broadly, the Ki is the equilibrium dissociation constant of an inhibitor or competing ligand from its target. Read a high Ki as lower affinity.

For the first experiment, the target named is T1, Alpha-2A adrenergic receptor (Homo sapiens, UniProt P08913).
T1 sequence (P08913 whole entry): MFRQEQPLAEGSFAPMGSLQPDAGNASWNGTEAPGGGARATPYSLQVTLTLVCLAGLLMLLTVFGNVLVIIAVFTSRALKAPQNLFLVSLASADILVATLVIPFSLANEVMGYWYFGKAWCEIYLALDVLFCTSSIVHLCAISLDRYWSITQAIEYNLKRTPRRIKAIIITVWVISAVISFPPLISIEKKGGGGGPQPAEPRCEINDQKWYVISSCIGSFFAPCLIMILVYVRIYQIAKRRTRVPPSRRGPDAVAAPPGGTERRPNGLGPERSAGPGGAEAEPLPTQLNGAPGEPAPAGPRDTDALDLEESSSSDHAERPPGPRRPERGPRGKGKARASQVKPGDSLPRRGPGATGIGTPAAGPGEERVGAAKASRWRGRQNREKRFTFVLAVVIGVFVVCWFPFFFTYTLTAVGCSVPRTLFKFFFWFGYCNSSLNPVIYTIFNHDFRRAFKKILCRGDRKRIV
The experiment in a line: Binding affinity against human alpha 2A adrenergic receptor in CHO cells using [3H]RX-821002 as radioligand. The class given is cell-based. A digest of the protocol:
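Membranes from CHO cells stably transfected with human α2A-adrenoceptor; [³H]RX821002 at 0.2 nM as radioligand; nonspecific binding defined with (−)-norepinephrine; displacement of radioligand measured.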
`O=[N+]([O-])c1ccc2c(c1)CNC(C(F)(F)F)C2` (centres undefined) came in with a pKi of 3.4.
Same read-out and setting: with `FC(F)(F)C1Cc2ccc(Br)cc2CN1` (centres undefined) the figure was 4.35; with `O=[N+]([O-])c1ccc2c(c1)CNC(C(F)F)C2` (centres undefined), 3.6.
Same read-out and setting: with `NS(=O)(=O)c1ccc2c(c1)CNCC2` the figure was 3.4.
On the same count and under the same terms, the value for `O=[N+]([O-])c1ccc2c(c1)CNCC2` was 3.2; that for `Clc1ccc2c(c1Cl)CNCC2` was 6.52; that for `O=[N+]([O-])c1ccc2c(c1)CNC(CO)C2` (centres undefined) was 3.9.
The molecule `CC1Cc2ccc([N+](=O)[O-])cc2CN1` (centres undefined) returned a pKi of 4.84.
Still for that read-out and setting: the value for `O=[N+]([O-])c1ccc2c(c1)CNC(CF)C2` (centres undefined) was 3.2.

Another experiment addresses T2, Adrenergic receptor alpha-2 (Rattus norvegicus, UniProt P22086+P19328+P22909).
T2 sequence (P22086 whole entry): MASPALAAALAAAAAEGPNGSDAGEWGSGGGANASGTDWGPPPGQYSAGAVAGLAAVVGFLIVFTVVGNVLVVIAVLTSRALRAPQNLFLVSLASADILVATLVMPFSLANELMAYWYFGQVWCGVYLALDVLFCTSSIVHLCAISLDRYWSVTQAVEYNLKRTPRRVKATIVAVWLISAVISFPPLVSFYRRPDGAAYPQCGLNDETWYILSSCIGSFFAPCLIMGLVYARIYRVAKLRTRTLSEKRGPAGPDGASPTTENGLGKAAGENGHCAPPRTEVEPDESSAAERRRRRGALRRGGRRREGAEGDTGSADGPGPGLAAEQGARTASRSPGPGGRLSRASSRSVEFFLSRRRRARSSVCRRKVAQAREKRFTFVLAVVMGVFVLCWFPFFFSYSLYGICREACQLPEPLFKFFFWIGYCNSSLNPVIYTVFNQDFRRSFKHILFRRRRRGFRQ
T2 sequence (P19328 whole entry): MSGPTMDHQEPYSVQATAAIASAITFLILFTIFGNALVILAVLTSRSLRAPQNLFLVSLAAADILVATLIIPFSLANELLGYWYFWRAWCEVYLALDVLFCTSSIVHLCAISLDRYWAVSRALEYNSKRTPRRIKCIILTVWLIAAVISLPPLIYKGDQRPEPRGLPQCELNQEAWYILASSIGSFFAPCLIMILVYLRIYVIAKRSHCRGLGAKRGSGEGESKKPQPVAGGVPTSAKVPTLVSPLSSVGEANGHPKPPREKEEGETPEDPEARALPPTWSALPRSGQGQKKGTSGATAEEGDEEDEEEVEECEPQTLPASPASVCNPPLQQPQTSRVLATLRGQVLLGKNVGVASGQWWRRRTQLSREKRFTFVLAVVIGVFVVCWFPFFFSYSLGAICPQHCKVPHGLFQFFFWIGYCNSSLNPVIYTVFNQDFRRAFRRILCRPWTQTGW
T2 sequence (P22909 whole entry): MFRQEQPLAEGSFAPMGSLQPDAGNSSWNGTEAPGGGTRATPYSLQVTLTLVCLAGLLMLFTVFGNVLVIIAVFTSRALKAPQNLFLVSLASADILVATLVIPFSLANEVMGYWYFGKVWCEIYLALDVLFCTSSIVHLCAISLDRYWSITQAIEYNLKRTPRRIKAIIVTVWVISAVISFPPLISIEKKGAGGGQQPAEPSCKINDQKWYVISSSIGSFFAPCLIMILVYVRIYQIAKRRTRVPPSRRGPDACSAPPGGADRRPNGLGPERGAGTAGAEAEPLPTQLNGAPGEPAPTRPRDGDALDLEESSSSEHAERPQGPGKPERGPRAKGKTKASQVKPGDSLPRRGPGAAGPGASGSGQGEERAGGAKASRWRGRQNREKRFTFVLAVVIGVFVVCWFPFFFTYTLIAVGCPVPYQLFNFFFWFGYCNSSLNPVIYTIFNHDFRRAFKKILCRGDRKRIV
The experiment in a line: Binding affinity against alpha 2 adrenergic receptor in rat cortex using [3H]clonidine as radioligand. The class given is tissue-based.
`O=[N+]([O-])c1ccc2c(c1)CNC(CCCO)C2` (centres undefined) came in with an inhibition constant Ki of 59 µM.
Still for that read-out and setting: with `O=[N+]([O-])c1ccc2c(c1)CNC(CCO)C2` (centres undefined) the figure was 46 µM; with `OCCCC1Cc2ccc(Br)cc2CN1` (centres undefined), 4.8 µM.
On to `OCCC1Cc2ccc(Br)cc2CN1` (centres undefined), for which the Ki worked out at 1.3 µM.
The same measure, in the same setting: the value for `OCC1Cc2ccc(Br)cc2CN1` (centres undefined) was 1 µM.
